Experimental findings from ChEMBL document CHEMBL5653631, “A Potent and Selective ULK1 Inhibitor Suppresses Autophagy and Sensitizes Cancer Cells to Nutrient Stress” (iScience, 2018) are described below.

Assay [1] deals with Cyclin-dependent kinase 2 (Homo sapiens) (UniProt P24941). Put plainly: Inhibition of human recombinant CDK2 at 40 nM in presence of ATP by radiometric assay relative to control.
Assay [2] deals with Tyrosine-protein kinase JAK2 (Homo sapiens) (UniProt O60674). Put plainly: Inhibition of human recombinant JAK2 at 40 nM related to control ULK1.
Assay [3] concerns the target Protein kinase C iota type (Homo sapiens) (UniProt P41743). Nature of the assay: Inhibition of human recombinant PKCi at 500 nM in presence of ATP by radiometric assay relative to control.
For assay [4], the target named is Serine/threonine-protein kinase WNK2 (Homo sapiens) (UniProt Q9Y3S1). Nature of the assay: Inhibition of human recombinant Wnk2 at 500 nM related to control ULK1.
The target in assay [5] is Serine/threonine-protein kinase PLK1 (Homo sapiens) (UniProt P53350). Put plainly: Inhibition of human recombinant PLK1 at 500 nM related to control ULK1.
Assay [6] deals with Tyrosine-protein kinase receptor UFO (Homo sapiens) (UniProt P30530). Nature of the assay: Inhibition of human recombinant AXL at 500 nM in presence of ATP by radiometric assay relative to control. Summed up:
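Panel of 327 recombinant human kinases, each assayed in vitro by radiometric activity assay in duplicate at a single inhibitor concentration per compound, chosen with reference to its ULK1 inhibition. Activity remaining was expressed as percent of vehicle control, and percent inhibition was calculated as 100 minus percent activity remaining.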

Assay [7] deals with T1, Serine/threonine-protein kinase ULK3 (Homo sapiens) (UniProt Q6PHR2).
T1 sequence (whole entry): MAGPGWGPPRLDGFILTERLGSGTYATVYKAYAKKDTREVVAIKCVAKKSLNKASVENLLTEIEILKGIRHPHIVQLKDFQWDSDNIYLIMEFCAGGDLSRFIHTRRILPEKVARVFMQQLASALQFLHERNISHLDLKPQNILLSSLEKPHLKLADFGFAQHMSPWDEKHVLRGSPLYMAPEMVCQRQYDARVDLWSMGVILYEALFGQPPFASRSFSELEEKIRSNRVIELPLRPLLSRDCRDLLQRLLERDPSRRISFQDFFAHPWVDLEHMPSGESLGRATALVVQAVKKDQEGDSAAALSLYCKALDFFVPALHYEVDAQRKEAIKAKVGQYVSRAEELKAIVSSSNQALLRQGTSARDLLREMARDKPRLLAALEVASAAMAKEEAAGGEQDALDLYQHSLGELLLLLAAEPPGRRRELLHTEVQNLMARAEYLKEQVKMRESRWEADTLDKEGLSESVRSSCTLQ
Put plainly: Inhibition of human recombinant ULK3 at 500 nM related to control ULK1.

Assay [8] concerns the target Myosin light chain kinase 2, skeletal/cardiac muscle (Homo sapiens) (UniProt Q9H1R3). Put plainly: Inhibition of human recombinant skMLCK at 500 nM related to control ULK1.
Assay [9] concerns the target T2, MAP/microtubule affinity-regulating kinase 4 (Homo sapiens) (UniProt Q96L34).
T2 sequence (whole entry): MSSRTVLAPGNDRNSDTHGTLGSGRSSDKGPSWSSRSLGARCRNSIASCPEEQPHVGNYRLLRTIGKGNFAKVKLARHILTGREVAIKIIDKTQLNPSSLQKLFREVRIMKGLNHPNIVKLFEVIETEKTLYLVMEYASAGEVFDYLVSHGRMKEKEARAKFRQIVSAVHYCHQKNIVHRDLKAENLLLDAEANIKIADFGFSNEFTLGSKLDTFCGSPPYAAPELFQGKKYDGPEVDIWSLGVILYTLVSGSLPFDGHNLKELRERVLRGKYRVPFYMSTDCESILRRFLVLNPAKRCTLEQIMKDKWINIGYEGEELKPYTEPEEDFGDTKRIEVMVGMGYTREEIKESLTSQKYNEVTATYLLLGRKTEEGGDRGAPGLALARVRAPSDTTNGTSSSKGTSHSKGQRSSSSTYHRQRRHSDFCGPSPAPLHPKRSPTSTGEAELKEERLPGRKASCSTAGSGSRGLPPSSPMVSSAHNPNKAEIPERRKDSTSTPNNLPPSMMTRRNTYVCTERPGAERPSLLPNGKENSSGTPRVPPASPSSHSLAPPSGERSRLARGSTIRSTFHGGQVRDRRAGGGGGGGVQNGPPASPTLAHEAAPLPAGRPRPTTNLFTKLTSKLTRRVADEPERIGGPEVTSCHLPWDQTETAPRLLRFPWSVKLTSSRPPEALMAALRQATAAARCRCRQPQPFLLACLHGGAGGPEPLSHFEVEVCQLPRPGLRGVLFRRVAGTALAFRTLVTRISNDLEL
Nature of the assay: Inhibition of human recombinant MARK4 at 15 nM related to control ULK1.

Assay [10] addresses Serine/threonine-protein kinase 33 (Homo sapiens) (UniProt Q9BYT3). Put plainly: Inhibition of human recombinant STK33 at 15 nM related to control ULK1.
Assay [11] addresses T3, Muscle, skeletal receptor tyrosine-protein kinase (Homo sapiens) (UniProt O15146).
T3 sequence (whole entry): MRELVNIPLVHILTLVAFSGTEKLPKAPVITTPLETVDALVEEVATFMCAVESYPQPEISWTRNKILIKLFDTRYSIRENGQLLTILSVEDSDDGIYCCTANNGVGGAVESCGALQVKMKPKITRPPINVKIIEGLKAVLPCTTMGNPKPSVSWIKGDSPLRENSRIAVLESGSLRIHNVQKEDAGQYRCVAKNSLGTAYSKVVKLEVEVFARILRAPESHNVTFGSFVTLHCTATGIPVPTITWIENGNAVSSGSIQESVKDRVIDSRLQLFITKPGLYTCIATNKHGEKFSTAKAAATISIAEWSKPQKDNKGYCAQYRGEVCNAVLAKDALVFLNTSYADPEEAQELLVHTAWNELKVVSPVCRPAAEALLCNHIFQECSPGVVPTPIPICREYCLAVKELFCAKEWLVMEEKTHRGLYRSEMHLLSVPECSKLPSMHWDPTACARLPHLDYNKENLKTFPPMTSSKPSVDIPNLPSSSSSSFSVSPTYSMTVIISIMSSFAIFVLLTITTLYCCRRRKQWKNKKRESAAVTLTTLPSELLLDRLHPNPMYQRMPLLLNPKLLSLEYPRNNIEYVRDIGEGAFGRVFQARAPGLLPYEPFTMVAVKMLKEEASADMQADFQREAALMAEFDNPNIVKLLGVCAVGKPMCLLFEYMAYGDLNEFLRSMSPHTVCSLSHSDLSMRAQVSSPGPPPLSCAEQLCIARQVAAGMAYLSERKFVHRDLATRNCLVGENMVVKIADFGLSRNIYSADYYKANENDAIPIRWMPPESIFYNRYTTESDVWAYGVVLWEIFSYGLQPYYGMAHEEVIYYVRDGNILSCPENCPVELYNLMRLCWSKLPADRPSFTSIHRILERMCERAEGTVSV
Put plainly: Inhibition of human recombinant MUSK at 15 nM in presence of ATP by radiometric assay relative to control.

In assay [12] the target is Casein kinase II subunit alpha' (Homo sapiens) (UniProt P19784). Nature of the assay: Inhibition of human recombinant CK2a2 at 15 nM in presence of ATP by radiometric assay relative to control.
Sequence of Casein kinase II subunit alpha' (Homo sapiens) (P19784 whole entry, looked up): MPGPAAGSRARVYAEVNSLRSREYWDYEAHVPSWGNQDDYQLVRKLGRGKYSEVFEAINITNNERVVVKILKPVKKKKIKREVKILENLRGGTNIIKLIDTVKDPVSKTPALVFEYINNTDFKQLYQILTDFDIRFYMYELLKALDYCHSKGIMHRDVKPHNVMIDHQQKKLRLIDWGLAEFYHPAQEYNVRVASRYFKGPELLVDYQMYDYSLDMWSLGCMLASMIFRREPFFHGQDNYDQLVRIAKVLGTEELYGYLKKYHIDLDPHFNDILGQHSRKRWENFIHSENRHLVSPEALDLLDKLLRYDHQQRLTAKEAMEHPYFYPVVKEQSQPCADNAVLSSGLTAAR

Sequence of Serine/threonine-protein kinase PLK1 (Homo sapiens) (P53350 whole entry): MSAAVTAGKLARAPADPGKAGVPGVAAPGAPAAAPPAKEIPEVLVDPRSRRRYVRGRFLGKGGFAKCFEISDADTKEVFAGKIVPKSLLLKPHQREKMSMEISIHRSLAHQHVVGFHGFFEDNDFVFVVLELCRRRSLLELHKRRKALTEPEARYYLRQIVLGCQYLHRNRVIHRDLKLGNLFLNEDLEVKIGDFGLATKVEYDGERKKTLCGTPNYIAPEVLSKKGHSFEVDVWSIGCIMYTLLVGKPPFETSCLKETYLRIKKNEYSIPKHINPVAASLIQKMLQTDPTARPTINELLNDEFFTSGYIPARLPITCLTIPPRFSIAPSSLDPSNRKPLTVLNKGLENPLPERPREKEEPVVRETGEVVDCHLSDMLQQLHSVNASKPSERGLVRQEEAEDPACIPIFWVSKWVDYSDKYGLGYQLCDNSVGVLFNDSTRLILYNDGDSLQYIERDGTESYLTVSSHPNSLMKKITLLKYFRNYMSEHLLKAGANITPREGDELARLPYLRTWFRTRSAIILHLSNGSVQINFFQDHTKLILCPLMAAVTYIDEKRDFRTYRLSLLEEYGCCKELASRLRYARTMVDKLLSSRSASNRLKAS
Sequence of Serine/threonine-protein kinase WNK2 (Homo sapiens) (Q9Y3S1 whole entry): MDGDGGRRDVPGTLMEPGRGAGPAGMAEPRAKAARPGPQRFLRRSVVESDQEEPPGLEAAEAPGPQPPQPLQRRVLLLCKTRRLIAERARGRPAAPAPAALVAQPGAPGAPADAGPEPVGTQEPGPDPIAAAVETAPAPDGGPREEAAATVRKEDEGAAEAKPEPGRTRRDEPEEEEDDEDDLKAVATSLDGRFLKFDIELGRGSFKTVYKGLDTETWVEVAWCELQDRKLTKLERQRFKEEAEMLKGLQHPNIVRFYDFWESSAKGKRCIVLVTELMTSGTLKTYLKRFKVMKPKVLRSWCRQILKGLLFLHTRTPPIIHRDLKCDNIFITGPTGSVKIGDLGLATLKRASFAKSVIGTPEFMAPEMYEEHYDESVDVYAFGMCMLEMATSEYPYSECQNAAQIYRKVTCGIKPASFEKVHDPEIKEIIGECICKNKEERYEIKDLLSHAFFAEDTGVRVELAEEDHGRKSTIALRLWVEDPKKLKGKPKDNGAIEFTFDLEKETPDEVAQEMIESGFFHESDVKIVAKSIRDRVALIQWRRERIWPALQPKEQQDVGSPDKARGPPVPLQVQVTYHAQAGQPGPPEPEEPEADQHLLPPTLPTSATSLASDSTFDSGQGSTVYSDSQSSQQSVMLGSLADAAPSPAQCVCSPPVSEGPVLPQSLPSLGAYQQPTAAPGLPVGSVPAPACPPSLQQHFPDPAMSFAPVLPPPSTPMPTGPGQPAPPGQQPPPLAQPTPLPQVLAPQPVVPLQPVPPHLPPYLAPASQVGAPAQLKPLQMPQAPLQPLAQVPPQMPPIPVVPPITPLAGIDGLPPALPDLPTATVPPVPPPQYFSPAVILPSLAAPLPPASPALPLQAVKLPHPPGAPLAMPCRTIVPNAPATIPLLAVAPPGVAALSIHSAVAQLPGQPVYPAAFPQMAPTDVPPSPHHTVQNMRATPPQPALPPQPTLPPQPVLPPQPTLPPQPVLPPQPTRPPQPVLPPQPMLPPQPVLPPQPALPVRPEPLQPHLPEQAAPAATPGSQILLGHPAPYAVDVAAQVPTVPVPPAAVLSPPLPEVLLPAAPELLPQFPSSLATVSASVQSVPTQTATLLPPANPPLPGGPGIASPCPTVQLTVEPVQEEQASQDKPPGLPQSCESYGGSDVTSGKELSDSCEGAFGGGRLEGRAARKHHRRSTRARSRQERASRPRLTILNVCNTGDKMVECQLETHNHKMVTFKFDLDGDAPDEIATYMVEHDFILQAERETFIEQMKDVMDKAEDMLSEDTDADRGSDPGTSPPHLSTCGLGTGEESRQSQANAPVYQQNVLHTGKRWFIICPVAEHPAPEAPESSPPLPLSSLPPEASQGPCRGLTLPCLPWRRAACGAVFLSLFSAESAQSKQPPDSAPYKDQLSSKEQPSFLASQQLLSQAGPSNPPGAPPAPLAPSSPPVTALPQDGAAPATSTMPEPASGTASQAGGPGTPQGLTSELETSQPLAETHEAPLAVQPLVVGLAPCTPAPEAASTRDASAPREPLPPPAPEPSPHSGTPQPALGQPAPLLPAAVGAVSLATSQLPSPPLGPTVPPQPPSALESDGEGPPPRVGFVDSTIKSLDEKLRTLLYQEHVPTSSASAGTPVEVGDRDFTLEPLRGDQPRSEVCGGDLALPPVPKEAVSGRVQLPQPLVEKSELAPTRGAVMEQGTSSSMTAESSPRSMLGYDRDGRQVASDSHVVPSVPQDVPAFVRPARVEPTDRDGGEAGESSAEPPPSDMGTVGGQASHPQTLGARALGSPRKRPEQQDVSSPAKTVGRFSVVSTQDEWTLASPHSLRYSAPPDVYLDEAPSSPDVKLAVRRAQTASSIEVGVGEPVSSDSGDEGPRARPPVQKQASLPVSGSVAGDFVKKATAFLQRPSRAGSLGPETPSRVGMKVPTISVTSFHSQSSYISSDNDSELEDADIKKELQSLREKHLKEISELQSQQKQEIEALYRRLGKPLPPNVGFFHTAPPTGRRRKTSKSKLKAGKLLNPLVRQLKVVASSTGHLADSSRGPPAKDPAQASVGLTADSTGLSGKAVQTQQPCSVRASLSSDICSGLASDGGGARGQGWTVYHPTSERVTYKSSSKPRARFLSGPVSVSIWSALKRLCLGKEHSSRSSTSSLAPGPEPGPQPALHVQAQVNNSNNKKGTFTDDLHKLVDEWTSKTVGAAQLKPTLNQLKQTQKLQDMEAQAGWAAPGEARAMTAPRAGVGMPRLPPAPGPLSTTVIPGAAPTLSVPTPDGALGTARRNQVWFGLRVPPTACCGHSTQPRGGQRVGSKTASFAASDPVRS
Sequence of Myosin light chain kinase 2, skeletal/cardiac muscle (Homo sapiens) (Q9H1R3 whole entry): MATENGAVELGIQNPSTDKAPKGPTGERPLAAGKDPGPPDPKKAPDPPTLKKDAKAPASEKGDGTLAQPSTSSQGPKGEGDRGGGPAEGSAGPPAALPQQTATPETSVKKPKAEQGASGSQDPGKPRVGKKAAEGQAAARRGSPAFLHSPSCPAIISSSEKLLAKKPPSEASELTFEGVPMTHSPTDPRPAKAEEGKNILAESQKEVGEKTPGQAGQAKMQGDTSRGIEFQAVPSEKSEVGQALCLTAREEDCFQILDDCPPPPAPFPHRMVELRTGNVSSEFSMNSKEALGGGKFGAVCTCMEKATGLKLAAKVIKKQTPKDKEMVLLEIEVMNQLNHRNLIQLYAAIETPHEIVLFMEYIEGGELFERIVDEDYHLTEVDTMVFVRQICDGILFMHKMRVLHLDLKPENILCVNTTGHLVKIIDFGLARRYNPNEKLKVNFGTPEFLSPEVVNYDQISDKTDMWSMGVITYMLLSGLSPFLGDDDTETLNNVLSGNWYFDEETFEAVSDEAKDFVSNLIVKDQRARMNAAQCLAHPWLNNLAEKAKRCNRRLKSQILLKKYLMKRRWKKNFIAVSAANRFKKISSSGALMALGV
Sequence of Serine/threonine-protein kinase 33 (Homo sapiens) (Q9BYT3 whole entry, looked up): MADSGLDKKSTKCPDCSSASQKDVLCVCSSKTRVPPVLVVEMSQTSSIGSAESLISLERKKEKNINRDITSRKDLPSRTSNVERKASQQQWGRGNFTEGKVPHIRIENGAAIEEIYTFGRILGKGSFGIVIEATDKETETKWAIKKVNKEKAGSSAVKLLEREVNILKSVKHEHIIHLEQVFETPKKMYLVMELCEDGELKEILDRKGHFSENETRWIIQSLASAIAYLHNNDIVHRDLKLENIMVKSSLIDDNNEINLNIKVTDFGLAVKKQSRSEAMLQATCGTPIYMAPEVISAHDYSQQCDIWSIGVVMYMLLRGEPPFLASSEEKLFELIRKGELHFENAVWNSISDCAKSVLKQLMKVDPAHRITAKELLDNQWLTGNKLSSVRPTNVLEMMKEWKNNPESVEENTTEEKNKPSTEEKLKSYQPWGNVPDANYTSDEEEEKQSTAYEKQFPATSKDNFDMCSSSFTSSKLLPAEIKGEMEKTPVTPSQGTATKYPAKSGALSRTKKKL
Sequence of Protein kinase C iota type (Homo sapiens) (P41743 whole entry, looked up): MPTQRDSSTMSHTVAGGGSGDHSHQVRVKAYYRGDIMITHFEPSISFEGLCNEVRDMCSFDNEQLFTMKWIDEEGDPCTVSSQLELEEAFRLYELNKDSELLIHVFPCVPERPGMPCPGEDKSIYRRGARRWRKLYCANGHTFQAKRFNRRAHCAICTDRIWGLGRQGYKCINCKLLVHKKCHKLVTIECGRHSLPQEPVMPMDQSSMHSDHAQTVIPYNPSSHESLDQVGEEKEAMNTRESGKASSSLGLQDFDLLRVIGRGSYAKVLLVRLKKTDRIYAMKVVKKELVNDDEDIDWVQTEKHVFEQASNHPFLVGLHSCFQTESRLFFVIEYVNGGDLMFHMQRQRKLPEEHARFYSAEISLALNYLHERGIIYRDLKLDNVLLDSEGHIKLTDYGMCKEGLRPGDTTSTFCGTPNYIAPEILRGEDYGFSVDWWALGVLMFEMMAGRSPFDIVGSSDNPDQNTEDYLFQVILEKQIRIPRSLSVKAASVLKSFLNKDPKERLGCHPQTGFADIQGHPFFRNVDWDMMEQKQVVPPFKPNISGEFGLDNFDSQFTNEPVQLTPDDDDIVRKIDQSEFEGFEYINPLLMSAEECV

With `O=C(N[C@@H](C1CC1)C(F)(F)F)c1cc(-c2cnn3cc(-c4ccc(F)cc4)cnc23)cs1`, the inhibition in [1] was 29%. Also, the fold change (FC) in [2] stood at 0.

In the case of `CNC(=O)c1ccccc1Oc1nc(Nc2cc(OC)c(OC)c(OC)c2)ncc1Br`, the inhibition in assay [3] came to 0%; in assay [6] it was 5%. The fold change (FC) came to 0.01 in assay [4], 0 in assay [5], 1.14 in assay [7] and 0 in assay [8].

On to `CC(C)[C@H](NC(=O)c1cc(-c2cnn3cc(-c4ccc(OCCN5CCCCC5)cc4)cnc23)cs1)C(F)(F)F`, for which the fold change (FC) in [9] was found to be 0.48; in assay [10], 0.18. Moreover, the inhibition in assay [11] was 0%; in assay [12], 5%.
